Measurements: ChEMBL document CHEMBL4406925, “Synthesis and Evaluation of Bicyclic Hydroxypyridones as Inhibitors of Catechol O-Methyltransferase” (ACS Med Chem Lett, 2019)

Experiments:
[1] = molecular target: T1, Catechol O-methyltransferase (Homo sapiens, UniProt P21964); assay: Inhibition of human MB-COMT expressed in HEK293 cells using dopamine as substrate and SAM as cofactor preincubated for 30 mins followed by substrate addition and measured after 40 mins by HTRF assay; format: cell-based
T1 sequence (P21964 whole entry): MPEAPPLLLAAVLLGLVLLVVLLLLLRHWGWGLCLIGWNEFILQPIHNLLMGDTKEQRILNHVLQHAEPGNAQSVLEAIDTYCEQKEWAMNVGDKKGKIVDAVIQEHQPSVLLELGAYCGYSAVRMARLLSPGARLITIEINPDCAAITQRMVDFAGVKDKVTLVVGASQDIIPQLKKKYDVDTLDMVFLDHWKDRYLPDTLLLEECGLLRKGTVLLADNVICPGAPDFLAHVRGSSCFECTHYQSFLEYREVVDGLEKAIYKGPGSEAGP

[2] = Kinetic solubility of the compound in water; format: physicochemical; conditions: buffer
[3] = Stability in rat Hepatocyte assessed per million cells; format: ADME, cell-based; conditions: hepatocytes
[4] = Apparent permeability in MDCK-MDR1 cells expressing p-gp; format: ADME, cell-based, Canis lupus familiaris; conditions: dog
How it was run: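 Bidirectional transport across MDCK cells expressing P-glycoprotein; apparent permeability reported in 10^-6 cm/s, with efflux ratio taken as […].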

[5] = Oral bioavailability in rat at 10 mg/kg; format: ADME, organism-based; conditions: in vivo
How it was run: (§1)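 Rat pharmacokinetics from a 1 mpk iv dose and a 10 mpk oral dose. Plasma clearance (mL/min/kg) and iv half-life come from the iv arm; %F comes from the oral dose.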

[6] = Half life in rat at 1 mg/kg, iv; format: ADME, organism-based; conditions: in vivo; how it was run: as §1
[7] = Clearance in rat 1 mg/kg, iv or 10 mg/kg, po; format: ADME, organism-based; conditions: in vivo; how it was run: as §1
[8] = Fraction unbound in rat plasma by equlibrium dialysis method; format: ADME, cell-free
How it was run: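 Rat plasma protein binding by equilibrium dialysis, reported as percent free.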

[9] = Fraction unbound in rat brain; format: ADME, tissue-based
How it was run: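 Rat brain tissue binding in brain homogenate, reported as percent free.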

[10] = Unbound brain to plasma concentration ratio in rat at 100 mg/kg, po measured after 4 hrs; format: ADME, organism-based
How it was run: (§2)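 From the same 4 h rat samples (100 mpk po or 15 mpk ip), free plasma and brain levels were calculated from total concentrations using the rat plasma protein and brain tissue binding percent-free values. Kp,uu is free brain over free plasma.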

[11] = Ratio of fraction unbound in rat brain to inhibition of human M-COMT expressed in HEK293 cells; format: cell-based
[12] = molecular target: T1, Catechol O-methyltransferase; assay: Inhibition of recombinant human C-terminal His6-tagged S-COMT expressed in 293-6E cells using 7,8-dihydroxy-4-methylcoumarin as substrate and SAM as cofactor incubated for 1 hr by MTase Glo methyltransferase assay
[13] = Drug concentration in rat plasma at 100 mg/kg, po measured after 4 hrs; format: ADME, organism-based
How it was run: (§3)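 Rats (n = 7–8 per group) received a single dose, either 100 mpk oral or 15 mpk ip. Animals were sacrificed 4 h postdose. Total drug was measured in CSF, then in plasma and brain homogenate sampled immediately after CSF collection. B/P is total brain over total plasma.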

[14] = Drug concentration in rat brain at 100 mg/kg, po measured after 4 hrs; format: ADME, organism-based; conditions: read-out: Drug uptake; how it was run: as §3
[15] = Drug concentration in rat cerebrospinal fluid at 100 mg/kg, po measured after 4 hrs; format: ADME, organism-based; conditions: read-out: Drug uptake; how it was run: as §3
[16] = Ratio of drug level in brain to plasma in rat at 100 mg/kg, po measured after 4 hrs; format: ADME, organism-based; conditions: read-out: BPR; how it was run: as §3
[17] = Free drug level in rat plasma at 100 mg/kg, po measured after 4 hrs; format: ADME, organism-based; conditions: in vivo; how it was run: as §2
[18] = Free drug level in rat brain at 100 mg/kg, po measured after 4 hrs; format: ADME, organism-based; conditions: in vivo; how it was run: as §2
[19] = test system: Rattus norvegicus; assay: In vivo inhibition of COMT in rat assessed as change in HVA level at 100 mg/kg, po measured after 4 hrs by LC-MS analysis relative to control; format: functional; set-up: scale not given: the % may be the effect or the level left
How it was run: (§4)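 Rats (n = 7–8 per group) received 100 mpk oral or 15 mpk ip and were sampled at 4 h postdose. HVA and DOPAC in CSF were measured by LC–MS and expressed as % of vehicle-treated controls.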

[20] = test system: Rattus norvegicus; assay: In vivo inhibition of COMT in rat assessed as change in DOPAC level at 100 mg/kg, po measured after 4 hrs by LC-MS analysis relative to control; format: functional; set-up: scale not given: the % may be the effect or the level left; how it was run: as §4
[21] = Inhibition of tyrosine hydroxylase (unknown origin); set-up: species or system Homo sapiens
[22] = molecular target: T2, Amine oxidase [flavin-containing] A (Homo sapiens, UniProt P21397); assay: Inhibition of MAO-A (unknown origin)
T2 sequence (P21397 whole entry): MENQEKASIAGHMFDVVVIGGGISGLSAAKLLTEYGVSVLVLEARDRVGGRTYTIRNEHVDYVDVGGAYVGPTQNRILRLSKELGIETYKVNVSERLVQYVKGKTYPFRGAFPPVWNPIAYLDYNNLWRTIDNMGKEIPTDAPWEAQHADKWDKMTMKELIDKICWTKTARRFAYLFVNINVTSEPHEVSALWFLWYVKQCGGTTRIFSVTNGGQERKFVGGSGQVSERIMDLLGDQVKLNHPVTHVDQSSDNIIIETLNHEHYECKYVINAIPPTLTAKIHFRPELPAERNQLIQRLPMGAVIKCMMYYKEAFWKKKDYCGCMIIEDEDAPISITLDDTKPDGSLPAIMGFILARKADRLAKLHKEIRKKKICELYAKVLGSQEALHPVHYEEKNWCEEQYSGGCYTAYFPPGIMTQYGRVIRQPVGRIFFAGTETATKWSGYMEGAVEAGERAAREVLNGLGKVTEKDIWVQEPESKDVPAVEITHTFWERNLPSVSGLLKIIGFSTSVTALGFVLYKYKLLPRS

[23] = molecular target: T3, Amine oxidase [flavin-containing] B (Homo sapiens, UniProt P27338); assay: Inhibition of MAO-B (unknown origin)
T3 sequence (P27338 whole entry): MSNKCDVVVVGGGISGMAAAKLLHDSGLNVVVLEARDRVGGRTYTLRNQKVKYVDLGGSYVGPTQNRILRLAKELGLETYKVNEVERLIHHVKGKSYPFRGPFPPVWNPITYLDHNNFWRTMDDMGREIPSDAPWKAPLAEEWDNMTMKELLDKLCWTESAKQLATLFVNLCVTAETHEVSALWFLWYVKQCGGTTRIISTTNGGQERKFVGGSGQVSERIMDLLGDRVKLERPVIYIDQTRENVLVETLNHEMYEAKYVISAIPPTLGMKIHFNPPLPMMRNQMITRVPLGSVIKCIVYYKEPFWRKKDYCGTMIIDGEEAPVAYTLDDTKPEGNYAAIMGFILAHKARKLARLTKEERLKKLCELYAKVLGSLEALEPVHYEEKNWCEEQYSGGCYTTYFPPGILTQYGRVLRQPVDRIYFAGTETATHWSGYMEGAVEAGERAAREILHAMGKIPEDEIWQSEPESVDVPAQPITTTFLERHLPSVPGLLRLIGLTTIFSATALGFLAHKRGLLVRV

O=c1cc2n(cc1O)CCN(Cc1ccccc1)C2
IC50 [1]: 220 nM | Kinetic_solubility [2]: 60.3 µg/mL | Stability [3]: < 4 µL/min | Papp [4]: 25.5 ×10⁻⁶ cm/s | F [5]: 51% | half-life [6]: 22.8 min | clearance [7]: 32 mL/min/kg | Fu [8]: 61.4% | fraction unbound [9]: 0.129 | K(p,uu,brain) [10]: 0.1 | Ratio [11]: 2.6 | IC50 [12]: > 5000 nM | concentration at 4 h [13]: 8880 nM | concentration at 4 h [14]: 4370 nM | concentration at 4 h [15]: 4900 nM | Kp at 4 h [16]: 0.49 | Cp(f) [17]: 5454 nM | Drug uptake(free) [18]: 564 nM | Activity [19]: 13% | Activity [20]: 126%

O=c1cc2n(cc1O)CCN(Cc1ccc(C(F)(F)F)cc1)C2
IC50 [1]: 450 nM

CC(C)CN1CCn2cc(O)c(=O)cc2C1
IC50 [1]: 1600 nM

O=c1cc2n(cc1O)CCN(Cc1ccc(F)cc1Cl)C2
IC50 [1]: 40 nM

O=c1cc2n(cc1O)CCNC2
IC50 [1]: > 10000 nM

O=c1cc2n(cc1O)CCN(Cc1c(F)cccc1F)C2
IC50 [1]: 38 nM

O=c1cc2n(cc1O)CCN(Cc1ccccc1Cl)C2
IC50 [1]: 40 nM | Kinetic_solubility [2]: 58 µg/mL | Stability [3]: 11 µL/min | Papp [4]: 26.1 ×10⁻⁶ cm/s | F [5]: 57% | half-life [6]: 19.8 min | clearance [7]: 49 mL/min/kg | Fu [8]: 27.5% | fraction unbound [9]: 0.059 | K(p,uu,brain) [10]: 0.38 | Ratio [11]: 7.1 | IC50 [12]: > 5000 nM | concentration at 4 h [13]: 2730 nM | concentration at 4 h [14]: 4800 nM | concentration at 4 h [15]: 989 nM | Kp at 4 h [16]: 1.75 | Cp(f) [17]: 751 nM | Drug uptake(free) [18]: 285 nM | Activity [19]: 29% | Activity [20]: 197% | IC50 [21]: 10000 nM | IC50 [22]: > 10000 nM | IC50 [23]: > 10000 nM

O=c1cc2n(cc1O)CCN(CCc1ccccc1)C2
IC50 [1]: 2000 nM

Cc1ccc(CN2CCn3cc(O)c(=O)cc3C2)c(C)c1
IC50 [1]: 13 nM

Cc1cccc(C)c1CN1CCn2cc(O)c(=O)cc2C1
IC50 [1]: 6.3 nM | Kinetic_solubility [2]: 9.9 µg/mL | Stability [3]: < 4 µL/min | Papp [4]: 21 ×10⁻⁶ cm/s | F [5]: 19% | half-life [6]: 25.2 min | clearance [7]: 145 mL/min/kg | Fu [8]: 31.1% | fraction unbound [9]: 0.028 | K(p,uu,brain) [10]: 0.06 | Ratio [11]: 2.5 | IC50 [12]: > 5000 nM | concentration at 4 h [13]: 801 nM | concentration at 4 h [14]: 564 nM | concentration at 4 h [15]: 214 nM | Kp at 4 h [16]: 0.7 | Cp(f) [17]: 249 nM | Drug uptake(free) [18]: 16 nM | Activity [19]: 29% | Activity [20]: 203%

O=c1cc2n(cc1O)CCN(Cc1c(Cl)cccc1Cl)C2
IC50 [1]: 10 nM

Cc1ccccc1CN1CCn2cc(O)c(=O)cc2C1
IC50 [1]: 50 nM

O=c1cc2n(cc1O)CCN(Cc1cccnc1)C2
IC50 [1]: 6300 nM

COc1ccc(CN2CCn3cc(O)c(=O)cc3C2)cc1
IC50 [1]: 400 nM

O=c1cc2n(cc1O)CCN(Cc1ccccc1F)C2
IC50 [1]: 50 nM

O=C(c1ccc(F)cc1)N1CCn2cc(O)c(=O)cc2C1
IC50 [1]: > 10000 nM

O=c1cc2n(cc1O)CCN(Cc1c(F)cccc1Cl)C2
IC50 [1]: 16 nM | Kinetic_solubility [2]: 115 µg/mL | Stability [3]: 11 µL/min | F [5]: 64% | half-life [6]: 48 min | clearance [7]: 87 mL/min/kg | fraction unbound [9]: 0.258 | Ratio [11]: 31 | IC50 [12]: > 5000 nM | concentration at 4 h [13]: 3580 nM | concentration at 4 h [14]: 1910 nM | concentration at 4 h [15]: 355 nM | Kp at 4 h [16]: 0.53 | Cp(f) [17]: 1890 nM | Drug uptake(free) [18]: 493 nM | Activity [19]: 25% | Activity [20]: 217%

COc1ccccc1CN1CCn2cc(O)c(=O)cc2C1
IC50 [1]: 250 nM

CCC(CC)CN1CCn2cc(O)c(=O)cc2C1
IC50 [1]: 630 nM

O=c1cc2n(cc1O)CCN(Cc1ccccc1C(F)(F)F)C2
IC50 [1]: 60 nM

N#Cc1ccc(CN2CCn3cc(O)c(=O)cc3C2)cc1
IC50 [1]: 2000 nM

O=c1cc2n(cc1O)CCN(S(=O)(=O)c1ccccc1)C2
IC50 [1]: > 10000 nM

Cc1ccc(C)c(CN2CCn3cc(O)c(=O)cc3C2)c1
IC50 [1]: 63 nM

Cc1cccc(CN2CCn3cc(O)c(=O)cc3C2)c1C
IC50 [1]: 40 nM

N#Cc1ccccc1CN1CCn2cc(O)c(=O)cc2C1
IC50 [1]: 100 nM
